{"source": "ChEMBL document CHEMBL3526115", "about": "“Differences in the pharmacokinetics of 4-amino-3-chlorophenyl hydrogen sulfate, a metabolite of resatorvid, in rats and dogs” (Drug Metab Dispos, 2012)", "key": {"[1]": {"experiment": "In vitro plasma protein binding in rat at 50 ug/ml by ultrafiltration method", "format": "ADME, cell-free", "settings": "read-out: PPB (converted)", "procedure,_shortened": "(§1)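 [14C]M-III in saline was added to rat or dog plasma at final 0.5, 5 and 50 µg/ml. Plasma was ultrafiltered by centrifugation at 1500g and 37°C for 10 min, and 14C was measured in plasma and filtrate. Mean ± S.D., n = 3.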"}, "[2]": {"experiment": "In vivo plasma protein binding in Crj:CD(SD)IGS rat at 0.125 mg/hr, iv administered as continuous infusion by ultrafiltration method in presence of 31 mg/hr/kg probenecid", "format": "ADME, organism-based", "settings": "with probenecid 31 mg/hr/kg, read-out: PPB (converted)", "procedure,_shortened": "(§2)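 Rats received a continuous iv infusion of [14C]M-III at 0.125 mg/rat/h, with probenecid co-infused at 16, 31 or 62 mg/h/kg or vehicle alone, for 5 h. Arterial plasma was sampled during infusion. CLtot = infusion rate / steady-state plasma M-III (120–180 min). Unbound fraction was measured by ultrafiltration of 5-h plasma (10,000 MWCO, 1500g, 37°C, 10 min). CLint = CLtot / unbound ratio.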"}, "[3]": {"experiment": "Unbound fraction in Crj:CD(SD)IGS rat plasma at 0.125 mg/hr, iv administered as continuous infusion by ultrafiltration method in presence of 62 mg/hr/kg probenecid", "format": "ADME, organism-based", "settings": "with probenecid 62 mg/hr/kg (co-administered)", "procedure,_shortened": "as §2"}, "[4]": {"experiment": "Terminal half life in Crj:CD(SD)IGS rat at 0.5 mg/kg, iv administered as bolus dose by HPLC-based liquid scintillation counting analysis", "format": "ADME, organism-based", "set-up": "dose 0.5 mg/kg, route intravenous", "settings": "in vivo, read-out: beta t1/2 (converted)", "procedure,_shortened": "(§3)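 [14C]M-III in saline given as a single iv bolus at 0.5 mg/kg to male rats (tail-vein blood, 5 min–24 h) or male beagle dogs (cephalic-vein blood, 5 min–168 h). Heparinized plasma counted for radioactivity; M-III quantified by HPLC with fraction collection and liquid scintillation counting. C5 min read directly; terminal t1/2 by linear regression, kel = ln2/t1/2, Vd = dose/back-extrapolated C0, CLtot = dose/AUCinf. Mean ± S.D., n = 3.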"}, "[5]": {"experiment": "Apparent volume of distribution in Crj:CD(SD)IGS rat at 0.5 mg/kg, iv administered as bolus dose by HPLC-based liquid scintillation counting analysis", "format": "ADME, organism-based", "set-up": "dose 0.5 mg/kg, route intravenous", "settings": "in vivo, read-out: Vd(app)", "procedure,_shortened": "as §3"}, "[6]": {"experiment": "Unbound fraction in Crj:CD(SD)IGS rat plasma at 0.125 mg/hr, iv administered as continuous infusion by ultrafiltration method", "format": "ADME, organism-based", "procedure,_shortened": "as §2"}, "[7]": {"experiment": "Total body clearance in Crj:CD(SD)IGS rat at 0.125 mg/hr, iv administered as continuous infusion by HPLC based liquid scintillation counting analysis", "format": "ADME, organism-based", "settings": "in vivo", "procedure,_shortened": "as §2"}, "[8]": {"experiment": "Total body clearance in Crj:CD(SD)IGS rat at 0.125 mg/hr, iv administered as continuous infusion by HPLC based liquid scintillation counting analysis in presence of 16 mg/hr/kg probenecid", "format": "ADME, organism-based", "settings": "in vivo, with probenecid 16 mg/hr/kg", "procedure,_shortened": "as §2"}, "[9]": {"experiment": "In vitro plasma protein binding in rat at 5 ug/ml by ultrafiltration method", "format": "ADME, cell-free", "settings": "read-out: PPB (converted)", "procedure,_shortened": "as §1"}, "[10]": {"experiment": "Renal clearance in Crj:CD(SD)IGS rat at 0.5 mg/kg, iv administered as bolus dose measured from 0 to 24 hrs by HPLC-based liquid scintillation counting analysis", "format": "ADME, organism-based, Kidney", "set-up": "dose 0.5 mg/kg, route intravenous", "settings": "in vivo", "procedure,_shortened": "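After a 0.5 mg/kg iv bolus of [14C]M-III, urine was collected 0–24 h (rat) or 0–168 h (dog) and injected directly onto HPLC with fraction collection and scintillation counting. M-III in urine was derived from the urinary 14C excretion ratio and the [14C]M-III composition. CLrenal = urinary M-III amount / AUC0–24 h (rat) or AUC0–168 h (dog). Unbound CLrenal = CLrenal / free fraction.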"}, "[11]": {"experiment": "Unbound fraction in Crj:CD(SD)IGS rat plasma at 0.125 mg/hr, iv administered as continuous infusion by ultrafiltration method in presence of 31 mg/hr/kg probenecid", "format": "ADME, organism-based", "settings": "with probenecid 31 mg/hr/kg", "procedure,_shortened": "as §2"}, "[12]": {"experiment": "In vivo plasma protein binding in Crj:CD(SD)IGS rat at 0.125 mg/hr, iv administered as continuous infusion by ultrafiltration method", "format": "ADME, organism-based", "settings": "read-out: PPB (converted)", "procedure,_shortened": "as §2"}, "[13]": {"experiment": "In vivo plasma protein binding in Beagle dog at 0.5 mg/kg, iv administered as bolus dose by ultrafiltration method", "format": "ADME, organism-based, Canis lupus familiaris", "set-up": "dose 0.5 mg/kg, route intravenous", "settings": "read-out: PPB (converted)", "procedure,_shortened": "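Plasma was taken from beagle dogs 24 h after a 0.5 mg/kg iv bolus of [14C]M-III (cephalic vein). Binding was determined by ultrafiltration (1500g, 37°C, 10 min), with 14C measured in plasma and filtrate.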"}}}
{"smiles": "N[14c]1[14cH][14cH][14c](OS(=O)(=O)O)[14cH][14c]1Cl", "values": [{"measurement": "fraction unbound at 50 ug/ml", "setting": "[1]", "result": 0.102}, {"measurement": "fraction unbound", "setting": "[2]", "result": 0.197}, {"measurement": "fraction unbound", "setting": "[3]", "result": 0.184}, {"measurement": "half-life", "setting": "[4]", "result": 4.1, "unit": "h"}, {"measurement": "Vd", "setting": "[5]", "result": 0.14, "unit": "L/kg"}, {"measurement": "fraction unbound", "setting": "[6]", "result": 0.088}, {"measurement": "clearance", "setting": "[7]", "result": 11.4, "unit": "mL/min/kg"}, {"measurement": "clearance", "setting": "[8]", "result": 4.45, "unit": "mL/min/kg"}, {"measurement": "fraction unbound at 5 ug/ml", "setting": "[9]", "result": 0.078}, {"measurement": "CL renal", "setting": "[10]", "result": 9.47, "unit": "mL/min/kg"}, {"measurement": "fraction unbound", "setting": "[11]", "result": 0.197}, {"measurement": "fraction unbound", "setting": "[12]", "result": 0.088}, {"measurement": "fraction unbound", "setting": "[13]", "result": 0.08}]}
